Screens (PubChem BioAssay)
HCV NS3 hel inh = inhibitors of Hepatitis C virus NS3 helicase; NS3 helicase DNA unwinding, Cy5 molecular beacon fluorescence; inhibition, % at 10.9 µM; 290,000 compounds, 0.56% hits; AID 1800;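 active = inhibition above the mean of all tested compounds plus 3 SD, set per campaign, cut at about 35% in these data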
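Measured by: Cy5 fluorescence, 0 and 60 min reads / Assay system: NS3 helicase fragment of HCV / Control set: low DMSO, high thioflavine S at 110 µM / Times: 1 h reaction at 25 °C, ATP-initiated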
SUMO1 PPI mod = alters human SUMO1 binding to SIM partners; P63165; SUMO1 binding to a labelled peptide, TR-FRET, 1 h; inhibition, % at 20 µM; 360,000 compounds, 0.33% hits; AID 602429; in the data active = inhibition above about 37%
DNMT1 block = blocks human DNA methyltransferase DNMT1; DNMT1 molecular beacon, Hinp1I cleavage, fluorescence; P26358; inhibition (reported as % activation of signal), % at 10 µM; 360,000 compounds, 0.83% hits; in the data active = inhibition above about 50%
MBD2 inh = inhibitors of human MBD2 binding to methylated oligonucleotide. 370,000 compounds, 0.31% hits. AID 686964. inhibition, % at 4.4 µM. TR-FRET; in the data active = inhibition above about 13%
UHRF1 binding = UHRF1 methyl-DNA binding inhibition. AID 687016. UHRF1 binding to methylated oligo, TR-FRET. Q96T88. inhibition, % at 4.4 µM. 370,000 compounds, 0.75% hits; in the data active = inhibition above about 21%;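 also: UHRF1 SRA domain binding a hemimethylated CpG hairpin DNA probe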
Target sequence (Q96T88 whole entry, looked up, the tested form may be a part): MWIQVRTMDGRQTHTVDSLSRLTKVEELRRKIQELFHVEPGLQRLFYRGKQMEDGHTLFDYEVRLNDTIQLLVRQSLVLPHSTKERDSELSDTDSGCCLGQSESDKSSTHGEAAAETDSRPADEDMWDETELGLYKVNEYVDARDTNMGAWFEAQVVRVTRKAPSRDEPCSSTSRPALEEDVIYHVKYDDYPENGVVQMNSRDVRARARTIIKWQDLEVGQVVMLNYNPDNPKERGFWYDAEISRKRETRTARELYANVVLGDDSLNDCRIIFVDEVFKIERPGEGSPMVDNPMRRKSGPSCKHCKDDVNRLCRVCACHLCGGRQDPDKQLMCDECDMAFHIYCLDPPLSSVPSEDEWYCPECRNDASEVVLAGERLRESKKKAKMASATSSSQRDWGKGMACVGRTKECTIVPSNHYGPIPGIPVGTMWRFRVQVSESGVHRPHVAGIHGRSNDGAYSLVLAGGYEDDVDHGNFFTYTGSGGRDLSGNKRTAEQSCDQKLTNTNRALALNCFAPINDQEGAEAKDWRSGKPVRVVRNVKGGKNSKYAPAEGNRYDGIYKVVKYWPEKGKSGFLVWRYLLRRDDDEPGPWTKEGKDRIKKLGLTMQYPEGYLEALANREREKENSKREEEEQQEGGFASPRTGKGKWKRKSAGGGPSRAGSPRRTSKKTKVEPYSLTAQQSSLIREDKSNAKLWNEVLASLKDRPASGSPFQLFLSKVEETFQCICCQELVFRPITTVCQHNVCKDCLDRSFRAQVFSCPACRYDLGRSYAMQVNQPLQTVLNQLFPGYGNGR
DSG3 Ab inh = inhibitors of pemphigus antibody binding to human desmoglein-3; binding (percent of control), % at 10 µM; 310,000 compounds, 0.48% hits; P32926; DSG3-coupled beads, scFv-anti-DSG3-GFP binding, flow cytometry; stronger effect = lower value;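 active = binding more than 3 SD below its plate's average and above zero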
DNMT1 interf DR = shows spectral interference in the DNMT1 beacon assay. shares compounds with DNMT1 block. molecular beacon fluorescence, spectral interference counter-screen. IC50, µM. 200 tested, under 10 active; call rule not given here
DNMT1 inh conf = DNMT1 inhibition confirmation, single concentration; shares compounds with DNMT1 block; DNMT1 molecular beacon HinP1I cleavage, fluorescence; inhibition, % at 10 µM; 2,300 compounds, 8% hits; AID 602385;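 active = average inhibition of at least 30% in the single-concentration confirmation test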
DNMT1 interf = counter-screen for DNMT1 inhibitors: spectral interference | shares compounds with DNMT1 block | DNMT1 molecular beacon spectral interference counterscreen, fluorescence 485/520 | activation (fluorescence interference), % at 10 µM | 2,300 compounds, 1% hits | AID 602387;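 active = activation of at least 30% at 10 µM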;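 also: DNMT1 catalytic domain with a HinP1I cleavage step and a FAM/dabcyl DNA beacon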
Each line names hits and unclear results; the compound was inactive in the other large screens (follow-up assays come after a bar, where shown). Hits are enriched below; roughly 2.5% of the tested compounds scored in any of these assays.

Cc1cc(C(=O)N2CCCC(N3CCN(c4ccc(F)cc4)CC3)C2)no1 (stereo not drawn)	none
O=C(Cc1cccs1)Nc1ccc(S(=O)(=O)Nc2ncccn2)cc1	DNMT1 block 68 | DNMT1 inh conf inactive | DNMT1 interf inactive
Cn1ccc2c(N3c4ccccc4CCc4ccccc43)cc3c(c21)C1CCC3O1 (stereo not drawn)	DNMT1 block 50 (no result: HCV NS3 hel inh, DSG3 Ab inh) | DNMT1 inh conf inactive | DNMT1 interf inactive
CC(=C\C(=O)O)/C(=C/c1ccco1)C(=O)O	none
C=CC[C@@H](CC(=O)N[C@@H](CO)Cc1ccccc1)C(=O)NCCOC(=O)[C@@H](CC=C)Cc1ccc(F)cc1	none (no result: HCV NS3 hel inh)
Cc1ccc(-c2nc3cccnc3o2)cc1NC(=O)COc1ccc(Cl)cc1C	DNMT1 block 73 | DNMT1 inh conf inactive | DNMT1 interf inactive
O=C(Nc1ccccc1)Nc1nnc(/C=C/c2ccccc2Cl)s1	DNMT1 block 89 | DNMT1 inh conf inactive | DNMT1 interf inactive
O=C(N/N=C/c1cc(Br)c(Br)o1)c1cccnc1	DNMT1 block 62 | DNMT1 inh conf inactive | DNMT1 interf inactive
O=c1oc(-c2cccs2)nc2sc3c(c12)CCC3	none
Cn1c(=O)c2cc(NC(=S)NC3CC3)ccc2n1Cc1ccccc1	none (no result: HCV NS3 hel inh, DSG3 Ab inh)
COC(=O)[C@]1(Cc2ccccc2)N[C@H](c2ccc(-c3cccc(Cl)c3)c(OC)c2)[C@@H]2C(=O)N(C)C(=O)[C@@H]21	none (no result: HCV NS3 hel inh)
CCOc1ccccc1N1Cc2cc(C)c(C)cc2C1	DNMT1 block 54 | DNMT1 inh conf inactive | DNMT1 interf inactive
O=C(O)CCC(=O)Nc1ccc(N2CCCCC2)c(C(=O)O)c1	none
O=C1NC(=S)S/C1=C\c1coc2ccc(O)cc2c1=O	DNMT1 block 81 | DNMT1 inh conf inactive | DNMT1 interf inactive
Cc1csc2ncc(C(=O)Nc3cccc(C(F)(F)F)c3)c(=O)n12	DNMT1 block 68 (no result: HCV NS3 hel inh) | DNMT1 inh conf inactive | DNMT1 interf inactive
O=C(COC(=O)c1ccc(NS(=O)(=O)c2cccs2)cc1)NCc1ccco1	SUMO1 PPI mod 40, DNMT1 block 92 (no result: MBD2 inh, UHRF1 binding) | DNMT1 interf DR inactive | DNMT1 inh conf 71 | DNMT1 interf inactive
CCOc1cc(C#N)ccc1OCC(=O)NNC(=O)CC1CCS(=O)(=O)C1 (stereo not drawn)	DNMT1 block 77 (no result: HCV NS3 hel inh) | DNMT1 inh conf inactive | DNMT1 interf inactive
C=CCC[C@@H](Cc1ccc(F)cc1)C(=O)OC[C@@H](Cc1c[nH]c2ccccc12)NC(=O)[C@@H](CC=C)CC(=O)N[C@H](CO)Cc1ccccc1	DNMT1 block 74 (no result: HCV NS3 hel inh) | DNMT1 inh conf inactive | DNMT1 interf inactive
CCOc1ccc(C2C(C(=O)c3ccc(C)o3)=C(O)C(=O)N2Cc2cccnc2)cc1 (stereo not drawn)	none
COCCN(C(=O)c1cc2c(s1)CCC2)c1c(N)n(CC(C)C)c(=O)[nH]c1=O	DNMT1 block 61 (no result: HCV NS3 hel inh) | DNMT1 inh conf inactive | DNMT1 interf inactive
Cc1cccc(N(Cc2cc3ccccc3[nH]c2=O)S(C)(=O)=O)c1	none
CC(C)OCCCn1c(=N)c(C(N)=S)cc2c(=O)n3ccccc3nc21	DNMT1 block 64, DSG3 Ab inh inconclusive | DNMT1 inh conf inactive | DNMT1 interf inactive
O=c1oc(/C=C/c2ccco2)nc2sc3c(c12)CCC3	DNMT1 block 108.2, UHRF1 binding 40.1 | DNMT1 inh conf inactive | DNMT1 interf inactive
Cc1nc(-c2ccccc2)sc1-c1n[nH]c(=S)n1C	none
Cc1ccc(Cc2c(-c3cccc(Br)c3)nc3ccc(Br)cn23)cc1	none (no result: HCV NS3 hel inh, DSG3 Ab inh)
COCCCNC(=O)/C(C#N)=C/c1ccc(OCC(=O)O)c(OC)c1	DNMT1 block 89, UHRF1 binding 34 | DNMT1 inh conf inactive | DNMT1 interf inactive
CON1C(=O)C(=O)N(OC)C2CCCCCC21 (stereo not drawn)	none
Cn1c(N)c(C(=O)COC(=O)c2cc(-c3ccco3)nc3ccccc23)c(=O)n(C)c1=O	DNMT1 block 110 | DNMT1 interf DR inactive | DNMT1 inh conf 31 | DNMT1 interf inactive
O=C(CCS(=O)(=O)c1ccc(Br)cc1)NCCC1=CCCCC1	DNMT1 block 65.5 | DNMT1 inh conf inactive | DNMT1 interf inactive
N#Cc1cnn(Cc2ccccc2)c1N	DNMT1 block 72 (no result: DSG3 Ab inh) | DNMT1 inh conf inactive | DNMT1 interf inactive
O=C(N/N=C\c1cc(Br)c(Br)o1)c1cncc(Br)c1	none
COCCNCCCCSc1ccc(Cl)cc1	DNMT1 block 75 | DNMT1 inh conf inactive | DNMT1 interf inactive
CCOCCCn1c(=N)c(C(=O)NCc2ccc3c(c2)OCO3)cc2c(=O)n3ccccc3nc21	none (no result: SUMO1 PPI mod, DNMT1 block, DSG3 Ab inh)
CCCc1cc(=O)oc2c(C)c(OCC(=O)c3ccc(N4CCCC4)cc3)ccc12	DNMT1 block 57 | DNMT1 inh conf inactive | DNMT1 interf inactive
O=C(CCS(=O)(=O)c1ccc(Br)cc1)NCc1ccc(F)cc1	DNMT1 block 50.8 | DNMT1 inh conf inactive | DNMT1 interf inactive
Cc1c(C(=O)NCc2ccccn2)oc2c(Cl)cccc12	none (no result: HCV NS3 hel inh)
CCCCCOC(=O)c1c(N)n(CCOC)c2nc3ccccc3nc12	none
CCOC(=O)c1c(N)n(CCOC(=O)c2cccs2)c2nc3ccccc3nc12	DNMT1 block 100.1 | DNMT1 inh conf inactive | DNMT1 interf inactive
O=C(N/C(=C\c1ccc(Br)cc1)C(=O)N1CCOCC1)c1ccccc1Cl	none
Cc1cccc(OC(C)C(=O)Nc2cc(S(=O)(=O)N3CCCCC3)ccc2C)c1 (stereo not drawn)	none (no result: HCV NS3 hel inh)
O=C(OCc1nc2scc(-c3ccccc3)c2c(=O)[nH]1)c1cc(Cl)ccc1[N+](=O)[O-]	none
O=C(/C=C/c1ccoc1)c1ccccc1O	none
O=C(CNC(=O)c1ccc([N+](=O)[O-])cc1)N/N=C\c1ccc(OC(=O)c2ccccc2)cc1	DNMT1 block 85.3 | DNMT1 interf DR inactive | DNMT1 inh conf 38.3 | DNMT1 interf inactive
C(=C\c1nc(N2CCCC2)c2ccccc2n1)/c1ccccc1	DNMT1 block 61 | DNMT1 inh conf inactive | DNMT1 interf inactive
